Calls of active or inactive are those of the source. The rule behind the calls is not given here.

The target of assay [1] is T1, Sphingosine 1-phosphate receptor 4 (Homo sapiens) (UniProt O95977).
T1 sequence (whole entry): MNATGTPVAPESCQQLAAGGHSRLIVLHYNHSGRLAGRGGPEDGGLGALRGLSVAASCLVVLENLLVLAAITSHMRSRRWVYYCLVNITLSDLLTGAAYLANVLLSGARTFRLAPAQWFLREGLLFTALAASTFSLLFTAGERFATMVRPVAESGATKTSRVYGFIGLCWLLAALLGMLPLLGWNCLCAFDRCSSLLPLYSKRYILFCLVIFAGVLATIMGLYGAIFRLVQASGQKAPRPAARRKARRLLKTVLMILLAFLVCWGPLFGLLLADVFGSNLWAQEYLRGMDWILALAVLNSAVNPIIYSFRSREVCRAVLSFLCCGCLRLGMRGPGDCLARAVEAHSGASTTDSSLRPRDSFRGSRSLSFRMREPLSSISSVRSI
The assay is described as follows: Antagonist activity at S1P4 receptor in human U2OS cells expressing EDG6-linked GAL4-VP16 transcription factor via TEV protease site/beta-arrestin/TEV protease fusion protein and beta-lactamase reporter gene assessed as beta-lactamase expression up to 25 uM by FRET assay. Format: functional, cell-based. The procedure, abridged:
(§1)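 Cells co-express a beta-arrestin/TEV protease fusion protein and a beta-lactamase reporter gene under a UAS response element. Reporter expression was read as FRET of a cleavable, fluorogenic, cell-permeable beta-lactamase substrate. Compounds were tested at concentrations up to 25 μM. IC50 values are the mean of n = 3 determinations.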
In general terms: Reporter assays use an easily measured gene product as a stand-in for the process of interest.

Assay [2] concerns the target T2, Sphingosine 1-phosphate receptor 2 (Homo sapiens, UniProt O95136). Put plainly: Inhibition of S1P2 receptor at 25 uM. Summed up:
(§2)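 Selectivity counter-screen reported as percentage of inhibition at a single 25 μM concentration, given as the mean of n = 3 determinations.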

Assay [3] addresses T2, Sphingosine 1-phosphate receptor 2. The assay is described as follows: Inhibition of S1P2 receptor.
Assay [4] addresses T3, Sphingosine 1-phosphate receptor 1 (Homo sapiens, UniProt P21453). The assay is described as follows: Inhibition of S1P1 receptor at 25 uM. The procedure, abridged: as §2
Assay [5] concerns the target T4, Sphingosine 1-phosphate receptor 5 (Homo sapiens, UniProt Q9H228). Put plainly: Inhibition of S1P5 receptor at 25 uM. Summed up:
as §2

Assay [6] addresses Sphingosine 1-phosphate receptor 3 (Homo sapiens, UniProt Q99500). The assay is described as follows: Inhibition of S1P3 receptor at 25 uM. The procedure, abridged:
as §2

The target in assay [7] is T5, Sphingosine 1-phosphate receptor 4 (Homo sapiens, UniProt O95977).
T5 sequence (O95977 whole entry): T1 sequence (whole entry)
Put plainly: Antagonist activity at S1P4 receptor in human U2OS cells expressing EDG6-linked GAL4-VP16 transcription factor via TEV protease site/beta-arrestin/TEV protease fusion protein and beta-lactamase reporter gene assessed as beta-lactamase expression by FRET assay. It is filed as functional, cell-based. Summed up: as §1

Assay [8] addresses T4, Sphingosine 1-phosphate receptor 5. Put plainly: Inhibition of S1P5 receptor.
The target in assay [9] is T3, Sphingosine 1-phosphate receptor 1. Put plainly: Inhibition of S1P1 receptor.

Chain of Sphingosine 1-phosphate receptor 3 (Q99500 whole entry): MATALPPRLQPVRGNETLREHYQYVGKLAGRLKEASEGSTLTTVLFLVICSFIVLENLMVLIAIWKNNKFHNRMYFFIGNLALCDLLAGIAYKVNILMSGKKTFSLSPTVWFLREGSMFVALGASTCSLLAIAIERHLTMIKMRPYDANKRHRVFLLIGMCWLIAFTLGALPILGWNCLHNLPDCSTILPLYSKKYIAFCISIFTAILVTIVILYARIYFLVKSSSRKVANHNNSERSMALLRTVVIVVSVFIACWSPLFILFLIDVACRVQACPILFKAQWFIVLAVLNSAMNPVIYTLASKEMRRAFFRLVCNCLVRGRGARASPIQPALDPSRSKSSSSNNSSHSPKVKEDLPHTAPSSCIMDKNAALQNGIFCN
T4 sequence (Q9H228 whole entry): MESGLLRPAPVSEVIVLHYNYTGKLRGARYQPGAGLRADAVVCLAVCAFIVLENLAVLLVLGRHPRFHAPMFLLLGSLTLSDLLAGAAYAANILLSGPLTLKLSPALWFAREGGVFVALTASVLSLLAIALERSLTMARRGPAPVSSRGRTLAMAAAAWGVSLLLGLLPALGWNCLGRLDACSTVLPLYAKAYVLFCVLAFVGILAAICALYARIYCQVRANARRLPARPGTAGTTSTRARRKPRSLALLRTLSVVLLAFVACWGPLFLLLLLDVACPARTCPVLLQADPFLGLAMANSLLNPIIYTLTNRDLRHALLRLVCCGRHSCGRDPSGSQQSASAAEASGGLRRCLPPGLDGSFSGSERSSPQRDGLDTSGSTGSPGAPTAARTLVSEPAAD
T2 sequence (O95136 whole entry): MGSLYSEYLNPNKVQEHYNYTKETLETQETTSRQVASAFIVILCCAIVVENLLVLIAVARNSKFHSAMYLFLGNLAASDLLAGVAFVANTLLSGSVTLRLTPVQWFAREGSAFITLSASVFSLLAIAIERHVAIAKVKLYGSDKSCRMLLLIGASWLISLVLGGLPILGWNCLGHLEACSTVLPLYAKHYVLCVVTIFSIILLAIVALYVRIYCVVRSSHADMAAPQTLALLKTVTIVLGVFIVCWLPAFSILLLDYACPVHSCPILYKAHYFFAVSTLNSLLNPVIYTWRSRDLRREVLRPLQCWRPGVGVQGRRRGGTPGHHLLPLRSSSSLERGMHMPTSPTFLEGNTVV
T3 sequence (P21453 whole entry): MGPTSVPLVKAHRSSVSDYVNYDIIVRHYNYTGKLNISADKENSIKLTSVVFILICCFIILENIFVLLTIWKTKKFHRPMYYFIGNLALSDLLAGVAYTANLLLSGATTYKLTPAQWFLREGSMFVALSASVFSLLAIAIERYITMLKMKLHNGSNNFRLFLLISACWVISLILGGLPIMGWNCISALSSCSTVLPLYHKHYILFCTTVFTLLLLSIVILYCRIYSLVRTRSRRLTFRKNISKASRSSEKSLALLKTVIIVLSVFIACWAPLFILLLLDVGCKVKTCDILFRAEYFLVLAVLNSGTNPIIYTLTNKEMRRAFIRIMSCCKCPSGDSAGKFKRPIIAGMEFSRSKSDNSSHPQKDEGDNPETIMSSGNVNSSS

For `Cc1cccc(C)c1NC(=O)c1ccc(-c2c(C)cccc2C)o1`, in assay [1], the inhibition – broadly, the percentage by which the read-out fell short of the control – was “inactive”.

Regarding `Cc1cc(CO)cc(C)c1NC(=O)c1ccc(-c2cc(Cl)ccc2Cl)o1`, the inhibition in [2] came out at 85%; in [4], 45%; in [5] it was 40%; in assay [6], 60%. Moreover, the IC50 (usually the concentration that gives 50% inhibition) in assay [3] turned out to be 3000 nM; in [7], 21 nM.

For the compound `Cc1cccc(C)c1NC(=O)c1ccc(-c2ccc(Cl)cc2Cl)o1`, the IC50 in assay [7] worked out at 2000 nM.

As for `CCc1cccc(CC)c1NC(=O)c1ccc(-c2cc(Cl)ccc2Cl)o1`, the inhibition result in assay [2], in [4], in assay [5] and in [6] was “inactive” in each case. In addition, in assay [7], the concentration for half-maximal inhibition (IC50) turned out to be 89 nM.

On to `CC(=O)NCc1cc(C)c(NC(=O)c2ccc(-c3cc(Cl)ccc3Cl)o2)c(C)c1`, for which the IC50 in [7] is 94 nM.

`CCc1cccc(C)c1NC(=O)c1ccc(-c2cc(Cl)ccc2Cl)o1`: the inhibition was 50% in assay [2], 50% in assay [5] and 55% in assay [6]. Moreover, the inhibition result in assay [4] was “inactive”. In addition, the IC50 in assay [7] was determined as 41 nM.

For the compound `COc1cc(C)c(NC(=O)c2ccc(-c3cc(Cl)ccc3Cl)o2)c(C)c1`, the inhibition is 70% in [2], 20% in assay [4], 40% in assay [5] and 30% in assay [6]. Besides, the IC50 turned out to be 2800 nM in [3] and 80 nM in assay [7].

Take `Cc1cscc1-c1ccc(C(=O)Nc2c(C)cccc2C)o1`: the IC50 in assay [7] was determined as 286 nM.

For the compound `Cc1cccc(C)c1NC(=O)c1ccc(-c2cc(Cl)ccc2Cl)o1`, the IC50 in assay [8] was determined as 14000 nM; in [7] it was 78 nM.

Turning to `COc1ccc(NC(=O)c2ccc(-c3cc(Cl)ccc3Cl)o2)c(C)c1`, the half-inhibitory concentration (IC50) in assay [7] came out at 589 nM.

On to `CC(=O)OCc1cc(C)c(NC(=O)c2ccc(-c3cc(Cl)ccc3Cl)o2)c(C)c1`, for which the IC50 in assay [7] was found to be 34 nM.

Consider `Cc1cc(CN)cc(C)c1NC(=O)c1ccc(-c2cc(Cl)ccc2Cl)o1`, for which the inhibition worked out at 90% in assay [2], 90% in [5] and 95% in assay [6]. In addition, the 50% inhibitory concentration (IC50) in [3] amounted to 3900 nM; in assay [9], 6400 nM; in assay [8], 5500 nM; in assay [7], 25 nM.

Take `Cc1cccc(C)c1NC(=O)c1ccc(-c2cc(C(F)(F)F)ccc2C(F)(F)F)o1`: the inhibition entry in assay [1] was “inactive”.

As for `Cc1cccc(C)c1N(C)C(=O)c1ccc(-c2ccccc2Cl)o1`, the IC50 in [7] came to 269 nM.

Regarding `O=C(Nc1c(F)cccc1F)c1ccc(-c2cc(Cl)ccc2Cl)o1`, the IC50 in assay [7] was 6400 nM.

With `Cc1cccc(C)c1NC(=O)c1ccc(-c2cccc(Cl)c2)o1`, the IC50 in assay [7] was found to be 497 nM.

Take `Cc1ccc2ccccc2c1NC(=O)c1ccc(-c2cc(Cl)ccc2Cl)o1`: the half-inhibitory concentration (IC50) in assay [7] came to 253 nM.

On to `Cc1cccc(C)c1NC(=O)c1ccc(-c2cc(F)ccc2F)o1`, for which the IC50 in assay [7] came to 308 nM.

As for `Cc1ccc(C)c(-c2ccc(C(=O)Nc3c(C)cccc3C)o2)c1`, the IC50 in [7] was 64 nM.

As for `Cc1cccc(Cl)c1NC(=O)c1ccc(-c2cc(Cl)ccc2Cl)o1`, the IC50 in [7] was 169 nM.

Turning to `Cc1cc(OCCO)cc(C)c1NC(=O)c1ccc(-c2cc(Cl)ccc2Cl)o1`, the inhibition in assay [2] came out at 90%; in [4], 35%; in [5], 60%; in [6] it was 70%. The figures for the IC50 in assay [3] and in assay [7] were 2400 nM and 44 nM, respectively.

Turning to `Cc1ccsc1-c1ccc(C(=O)Nc2c(C)cc(O)cc2C)o1`, the inhibition in assay [2] turned out to be 80%; in [4] it was 75%; in [6], 10%. The inhibition entry in assay [5] is “inactive”. Moreover, the concentration for half-maximal inhibition (IC50) in [7] is 46 nM.

As to `O=C(c1ccc(-c2cc(Cl)ccc2Cl)o1)N1CCc2ccccc21`, in assay [1], the inhibition result is “inactive”.

Turning to `COc1ccc(C)c(NC(=O)c2ccc(-c3cc(Cl)ccc3Cl)o2)c1`, the half-inhibitory concentration (IC50) in assay [7] was found to be 931 nM.

Consider `CC(C)c1cccc(C(C)C)c1NC(=O)c1ccc(-c2cc(Cl)ccc2Cl)o1`, for which the IC50 in [7] stood at 105 nM.

Turning to `Cc1ccc(S(C)(=O)=O)c(C)c1NC(=O)c1ccc(-c2cc(Cl)ccc2Cl)o1`, the IC50 in assay [7] was 302 nM.

As to `Cc1cccc(C)c1N(C)C(=O)c1ccc(-c2ccco2)o1`, the 50% inhibitory concentration (IC50) in [7] worked out at 130 nM.

For the compound `Cc1cc(C)c(N(C)C(=O)c2ccc(-c3cc(Cl)ccc3Cl)o2)c(C)c1`, in assay [7], the 50% inhibitory concentration (IC50) worked out at 8100 nM.

Turning to `Cc1cc(O)cc(C)c1NC(=O)c1ccc(-c2cc(Cl)ccc2Cl)o1`, the inhibition in assay [2] was determined as 90%. Besides, the IC50 in [3] was determined as 2800 nM; in assay [9], 5300 nM; in assay [8], 3000 nM; in assay [7], 58 nM.

With `Cc1cc(C)c(NC(=O)c2ccc(-c3cc(Cl)ccc3Cl)o2)c(C)c1`, in [7], the half-maximal inhibitory concentration (IC50) is 63 nM.

Consider `Cc1cccc(C)c1N(C)C(=O)c1ccc(-c2cc(O)ccc2O)o1`, for which, in assay [1], the inhibition result is “inactive”.

For the compound `Cc1cc(OCC(N)=O)cc(C)c1NC(=O)c1ccc(-c2cc(Cl)ccc2Cl)o1`, the concentration for half-maximal inhibition (IC50) in assay [7] stood at 52 nM.

Regarding `Cc1cccc(CO)c1NC(=O)c1ccc(-c2cc(Cl)ccc2Cl)o1`, the half-maximal inhibitory concentration (IC50) in assay [7] is 573 nM.

Take `COc1ccc(OC)c(-c2ccc(C(=O)N(C)c3c(C)cccc3C)o2)c1`: the IC50 in assay [7] came out at 513 nM.

Take `Cc1cc(CN(C)C)cc(C)c1NC(=O)c1ccc(-c2cc(Cl)ccc2Cl)o1`: in [7], the IC50 worked out at 348 nM.

Consider `Cc1cccc(C)c1NC(=O)c1ccc(-c2ccccc2)o1`, for which the IC50 in assay [7] came to 575 nM.

In the case of `Cc1cccc(C)c1NC(=O)c1ccc(-c2ccsc2)o1`, the IC50 in assay [7] was determined as 448 nM.

For `Cc1ccc(C)c(NC(=O)c2ccc(-c3cc(Cl)ccc3Cl)o2)c1`, the IC50 in [7] came to 165 nM.

Regarding `Cc1ccsc1-c1ccc(C(=O)Nc2c(C)cc(CO)cc2C)o1`, the inhibition worked out at 90% in [2] and 80% in [4]. Also, the inhibition entry in [5] and in assay [6] was “inactive” throughout. Besides, the IC50 in assay [7] came out at 34 nM.

As for `COc1cccc(C)c1NC(=O)c1ccc(-c2cc(Cl)ccc2Cl)o1`, the concentration for half-maximal inhibition (IC50) in assay [7] was determined as 163 nM.

For the compound `COc1cccc(OC)c1NC(=O)c1ccc(-c2cc(Cl)ccc2Cl)o1`, the IC50 in assay [7] was found to be 417 nM.

As to `Cc1cccc(C)c1NC(=O)c1ccc(-c2ccc(Cl)s2)o1`, the half-maximal inhibitory concentration (IC50) in [7] turned out to be 515 nM.

`Cc1ccsc1-c1ccc(C(=O)Nc2c(C)cccc2C)o1`: the values for the IC50 in [3] and in assay [7] were 2600 nM and 93 nM, respectively. Moreover, the inhibition is 95% in [4], 40% in assay [5] and 20% in assay [6].

For the compound `Cc1cc(-c2ccccc2)cc(C)c1NC(=O)c1ccc(-c2cc(Cl)ccc2Cl)o1`, the half-inhibitory concentration (IC50) in assay [7] was 115 nM.

Regarding `Cc1cccc(C)c1NC(=O)c1ccc(-c2cccs2)o1`, in assay [7], the IC50 was determined as 118 nM.

The record behind these values is ChEMBL document CHEMBL1777724, “Discovery, design and synthesis of the first reported potent and selective sphingosine-1-phosphate 4 (S1P4) receptor antagonists” (Bioorg Med Chem Lett, 2011).
